Assay outcomes deposited in PubChem by several laboratories.
PLCb3 inh = human PLC-beta3 inhibitors, primary screen, biochemical, fluorescence. 1-phosphatidylinositol 4,5-bisphosphate phosphodiesterase beta-3 (Homo sapiens), Q01970. Purified PLC-beta3, fluorogenic substrate. inhibition, % at 12.2 µM. actives 0.18% (n = 370,000); in the data active means inhibition above about 11%
Arr AP2 block = inhibitors of beta-arrestin/AP2 binding, primary screen, biochemical, GPCR trafficking, flow cytometry; beta-arrestin 1 C-terminal peptide binding to AP2 beta2-adaptin appendage (human); FITC-arrestin peptide / GST-AP2 beads; AP2 beta2 appendage carries R879A mutation; AID 504490, 2011; actives 0.31% (n = 340,000); inhibition, % at 10 µM;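 active means inhibition above a set limit, near 3 SD of compounds lacking own fluorescence, cut at about 54% in these data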
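Measured by: flow cytometry, FL1 (488/535 nm); Material: AP2 appendage R879A on GSH beads; Evaluation: percent response; Timing: pre-incubation 12 min, peptide binding 1 h, room temperature; Also added: 50 nM FITC-arrestin peptide; Medium: PBS with 0.05% Tween 20 and 0.1% BSA.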
procasp3 activ = activators of human procaspase-3 D3A mutant, primary screen, biochemical, absorbance, PC-3 D3A mutant, single concentration; actives 0.11% (n = 330,000); Caspase-3 (Homo sapiens), P42574; recombinant procaspase-3 D3A, Ac-DEVD-pNA absorbance 405 nm; activation, % at 8.5 µM;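 active means activation above the mean of all tested compounds plus 3 SD, cut at about 21% in these data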
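Test system: Procaspase-3 D3A mutant, all three cleavage aspartates alanine | Dosing: Single dose, 8.5 µM nominal compound, 0.8% DMSO | Schedule: 1 h preincubation, 2 h reaction | Technique: 405 nm absorbance of p-nitroaniline, reads at 0 and 120 min | Repeats: One well per compound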
HGIII-sPLA2 inh = human group III sPLA2 inhibitors, primary screen, biochemical, QFRET, BODIPY PC-A2 liposome substrate | Group 3 secretory phospholipase A2 (Homo sapiens), Q9NZ20 | QFRET BODIPY PC-A2 liposome hydrolysis, fluorescence | inhibition, % at 12.2 µM | actives 0.56% (n = 370,000) | AID 743126, 2013;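 active means inhibition above mean plus 3 SD of compounds lying within the high and low control bounds, cut at about 19% in these data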
PLCg1 inh = PLC-gamma1 enzyme inhibitors, primary screen, biochemical, fluorescence, purified enzyme | fluorogenic substrate | inhibition, % at 12.2 µM | AID 720700, 2013 | 1-phosphatidylinositol 4,5-bisphosphate phosphodiesterase gamma-1 (Homo sapiens), P19174 | actives 0.84% (n = 370,000)
proCasp7 act = procaspase-7 activators, primary screen, counter-screen for procaspase-3 activator project, biochemical, absorbance, HTS, human; actives 0.093% (n = 330,000); activation, % at 8.5 µM; recombinant procaspase-7, Ac-DEVD-pNA absorbance 405 nm; D23A/D198A/D206A triple mutant, cannot self-cleave; scale: DMSO 0, 5 µM enzyme 100; AID 463210, 2010; Caspase-7 (Homo sapiens), P55210;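 active means percent activation above the screen-wide mean plus 3 SD, cut at about 25% in these data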
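buffer or medium = Zinc-free HEPES/NaCl buffer, pH 7.4 | material = Procaspase-7 triple mutant (PC-7 D3A) | input = 2 µM procaspase-7 mutant as dispensed | signal = Epi-absorbance of released pNA at 405 nm, two timepoints | timing = 1 h preincubation, 2 h reaction | replicates = singlicate compound testing | evaluation = % activation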
PLCgamma1 ctr = PLC-gamma1 enzyme inhibitors, counter-screen for PLC-beta3 inhibitor project, biochemical, fluorescence | shares compounds with PLCg1 inh | purified PLC-gamma1, fluorogenic substrate | inhibition, % at 12.3 µM | actives 3.1% (n = 3,300) | AID 743258, 2014
PLCbeta3 conf = PLC-beta3 inhibitor confirmation, biochemical, fluorescence, purified enzyme; shares compounds with PLCg1 inh; fluorogenic substrate fluorescence; inhibition, % at 12.3 µM; actives 1% (n = 3,300); AID 743261, 2014; in the data active means inhibition above about 11%
Each line names hits and unclear results; the compound was inactive in the other large screens (follow-up assays come after a bar, where shown). Rows were chosen to be rich in hits. Some 1.9% of all compounds tested hit in one or more screens of this group. Unless noted, no stated cut-off is given here; in the data, active means inhibition above about 9.5%; inactive means the rest.

CC(OC(=O)c1ccc2c(c1)OCCO2)C(=O)NC1CCCCC1C (stereo not given)	none
Cn1c2ccccc2c(=O)c2cc(C#Cc3ccccn3)ccc21	none
CCOC(=O)NC(Nc1nnc(SCC)s1)(C(F)(F)F)C(F)(F)F	PLCg1 inh 11 | PLCgamma1 ctr inactive | PLCbeta3 conf inactive
Cc1ccc(C(OCC(O)CNCc2ccc(F)cc2)c2ccccc2)cc1 (stereo not given)	PLCg1 inh 17 | PLCgamma1 ctr inactive | PLCbeta3 conf inactive
O=C(Cc1ccc(NC(=O)C2CCN(C(=O)C3CCCCC3)CC2)cc1)Nc1ccc(C(=O)N2CCOCC2)cc1	PLCg1 inh 13 (no result: procasp3 activ, proCasp7 act) | PLCgamma1 ctr inactive | PLCbeta3 conf inactive
Cc1cc(NC(=O)C2C3C(=O)N(Cc4ccc(Cl)cc4)C(C(=O)NCc4ccccc4)C34C=CC2(C)O4)no1 (stereo not given)	PLCb3 inh 13, PLCg1 inh 10 | PLCgamma1 ctr inactive | PLCbeta3 conf inactive
Cc1sc(NC(=O)CCC(=O)O)c(C#N)c1C	PLCg1 inh 11 | PLCgamma1 ctr inactive | PLCbeta3 conf inactive
N#CCCn1c(-c2nonc2NC(=O)c2ccccc2Cl)nc2ccccc21	none
C[C@@H]1OC(C2CCCCC2)N(C)[C@H]2C[C@H]3c4[nH]c5cccc(-c6ccccc6)c5c4CCN3C[C@@H]12 (stereo not given in full)	none (no result: Arr AP2 block, procasp3 activ, proCasp7 act)
COc1cccc(-c2noc(C(C)n3nc(C)c([N+](=O)[O-])c3C)n2)c1 (stereo not given)	PLCg1 inh 11 | PLCgamma1 ctr inactive | PLCbeta3 conf inactive
Cc1csc2nc(O)c(C(=O)NCCCN3CCCC3=O)c(=O)n12	PLCg1 inh 9.7 | PLCgamma1 ctr inactive | PLCbeta3 conf inactive
COc1ccc(NS(=O)(=O)c2cn(C)nc2C)cc1	PLCg1 inh 12 | PLCgamma1 ctr inactive | PLCbeta3 conf inactive
COC(=O)[C@]12C[C@H](CC(=O)N3CCN(C(=O)c4ccco4)CC3)C(=O)N(Cc3ccc(Cl)cc3Cl)C1=C[C@H](COCc1ccccc1)O[C@@H]2C	PLCg1 inh 13 (no result: Arr AP2 block, procasp3 activ, proCasp7 act) | PLCgamma1 ctr inactive | PLCbeta3 conf inactive
CC1=C(C(=O)Nc2cccc(C(=O)NC3CCCC(C)C3C)c2)SCCO1 (stereo not given)	none
CC(=O)Nc1ccc(NC(=O)COC(=O)c2ccc(C)s2)cc1	PLCg1 inh 11 | PLCgamma1 ctr inactive | PLCbeta3 conf inactive
COc1ccc(C2C(C(=O)N3CCCCC3C)CC(=O)N2c2ccc(OC)cc2)cc1 (stereo not given)	none (no result: Arr AP2 block, procasp3 activ, proCasp7 act)
N#CCc1ccc(NC(=O)c2ccc(CN3CCc4ccccc4C3)cc2)cc1	none
COc1ccc(NS(=O)(=O)c2ccc(NC(=S)NC(=O)C(C)C)cc2)cc1	PLCg1 inh 11 | PLCgamma1 ctr inactive | PLCbeta3 conf inactive
NS(=O)(=O)c1ccc(NC(=S)NC(=O)C2CCCCC2)cc1	PLCg1 inh 11 | PLCgamma1 ctr inactive | PLCbeta3 conf inactive
Cc1ccc2nc3n(c(=O)c2c1)CCCCC3	PLCg1 inh 11 | PLCgamma1 ctr inactive | PLCbeta3 conf inactive
